Test results published in ChEMBL document CHEMBL1136311, “Growth inhibition activity of thioacetal artemisinin derivatives against human umbilical vein endothelial cells” (Bioorg Med Chem Lett, 2003).

system: HUVEC; experiment: Inhibitory activity against human umbilical vein endothelial cells (HUVEC) was assayed using MTT colorimetric proliferation assay; format: functional, cell-based
Outline: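 HUVEC grown in EGM-2 medium with growth factor, seeded at 10,000 cells/well and left 4 h to adhere. Test compounds diluted in the medium were added. Incubation in a 5% CO₂ humidified atmosphere, then viability read by MTT colorimetric proliferation assay. Growth inhibition reported as IC50.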

SMILES | IC50
CC(=O)S[C@H]1O[C@@H]2O[C@]3(C)CC[C@H]4[C@H](C)CC[C@@H]([C@H]1C)[C@@]24OO3 | 4.56 µM
C[C@H]1[C@H](S)O[C@@H]2OC3(C)CC[C@H]4[C@H](C)CC[C@@H]1[C@@]24OO3 (single isomer, unassigned) | 1.29 µM
C[C@H]1[C@@H]2CC[C@@H](C)[C@@H]3CCC4(C)OO[C@@]23[C@H](O[C@@H]1S(=O)(=O)c1ccccc1)O4 (single isomer, unassigned) | 1.74 µM
C[C@@H]1[C@@H]2CC[C@@H](C)[C@@H]3CCC4(C)O[C@@H](O[C@@H]1S(=O)(=O)c1ccccc1)[C@]23O4 (single isomer, unassigned) | > 50 µM
C[C@H]1[C@@H](Sc2ccccc2)O[C@@H]2OC3(C)CC[C@H]4[C@H](C)CC[C@@H]1[C@@]24O3 (single isomer, unassigned) | > 50 µM
C[C@H]1[C@H](Oc2ccccc2)O[C@@H]2OC3(C)CC[C@H]4[C@H](C)CC[C@@H]1[C@@]24OO3 (single isomer, unassigned) | 31 µM
C[C@H]1[C@@H](Oc2ccccc2)O[C@@H]2OC3(C)CC[C@H]4[C@H](C)CC[C@@H]1[C@@]24OO3 (single isomer, unassigned) | 33.8 µM
C[C@H]1[C@H](S(=O)(=O)c2ccccc2)O[C@@H]2OC3(C)CC[C@H]4[C@H](C)CC[C@@H]1[C@@]24OO3 (single isomer, unassigned) | 12.8 µM
C[C@H]1[C@H](Sc2ccccc2)O[C@@H]2OC3(C)CC[C@H]4[C@H](C)CC[C@@H]1[C@@]24OO3 (single isomer, unassigned) | 0.93 µM
C[C@@H]1[C@@H]2CC[C@@H](C)[C@@H]3CCC4(C)OO[C@@]23[C@H](O[C@@H]1S(=O)(=O)c1ccccc1)O4 (single isomer, unassigned) | 18.2 µM
C[C@H]1[C@@H](Sc2ccccc2)O[C@@H]2OC3(C)CC[C@H]4[C@H](C)CC[C@@H]1[C@@]24OO3 (single isomer, unassigned) | 5.24 µM
C[C@@H]1CC[C@H]2[C@@H](C)C(=O)O[C@@H]3O[C@@]4(C)CC[C@@H]1[C@]32OO4 [ARTEMISININ] | > 50 µM
CCO[C@H]1O[C@@H]2O[C@@]3(C)CC[C@H]4[C@H](C)CC[C@@H]([C@H]1C)[C@@]24OO3 [ARTEMOTIL] | > 50 µM
C[C@H]1[C@@H](O)O[C@@H]2O[C@@]3(C)CC[C@H]4[C@H](C)CC[C@@H]1[C@@]24OO3 [ARTENIMOL] | 8.91 µM
C[C@@H]1CC[C@H]2[C@@H](C)C(=O)O[C@@H]3O[C@@]4(C)CC[C@@H]1[C@]32O4 [DEOXYARTEMISININ] | > 50 µM
